We go through 19 molecules from ChEMBL document CHEMBL1649368, “Novel isatinyl thiosemicarbazones derivatives as potential molecule to combat HIV-TB co-infection” (Eur J Med Chem, 2011).

≈ marks a conversion by molar mass, not a printed value.

The subject of data set [1] is Mycobacterium tuberculosis. Put plainly: Antimycobacterial activity against Mycobacterium tuberculosis H37Ra assessed as inhibition of bacterial growth in log phase by agar dilution method. The class given is functional. Summed up:
(§1)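 Log-phase MTB was tested by agar dilution on Middlebrook 7H11 with OADC, following NCCLS guidance. MIC was the lowest concentration giving complete growth inhibition, determined in triplicate.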

Data set [2] concerns Mycobacterium tuberculosis. Put plainly: Antimycobacterial activity against Mycobacterium tuberculosis H37Ra assessed as inhibition of bacterial growth in dormant phase. The data set is classed as functional. An outline of the steps:
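MTB grown in 7H9 with glycerol, OADC and Tween 80 at 37 °C with rolling to OD600 ~0.6, then washed and held in PBS 6 weeks at 37 °C. Starved cells (~1×10^7 in 1 mL PBS) were exposed to compounds in DMSO at various concentrations for 7 days with shaking. After washing, dilutions were plated on antibiotic-free 7H11 and counted after 4 weeks. MIC was complete growth inhibition, in triplicate.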

Data set [3] deals with Human immunodeficiency virus 1. Put plainly: Antiviral activity against HIV1 3B infected in human MT4 cells assessed as protection against virus-induced cytopathogenicity after 5 days by microtiter plate analysis. The class given is functional, organism-based. As to conditions: Human immunodeficiency virus 1, 3B, MT4, 120 h. An outline of the steps:
(§2)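 MT-4 cells were grown in RPMI-1640 DM with 10% heat-inactivated calf serum and gentamicin. HIV-1 IIIB (100 CCID50) or mock infection was run in parallel with compounds in triplicate, at 37 °C and 5% CO2 for 5 days. Viability was read by MTT spectrophotometry. EC50 was the 50% reduction in virus cytopathic effect; CC50 was the 50% loss of mock-infected cell viability.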
(Damage to the host cells serves as the signal in cytopathic effect assays.)

The nature of data set [4]: Cytotoxicity against human MT4 cells after 5 days by spectrophotometry. The class given is cell-based. An outline of the steps: as §2
In data set [5] the test system is Mycobacterium tuberculosis. Put plainly: Antimycobacterial activity against Mycobacterium tuberculosis H37Ra by agar dilution method. The data set is classed as functional. Summed up:
as §1

The target of data set [6] is T1, Isocitrate lyase (Mycobacterium tuberculosis) (UniProt P9WKK7).
T1 sequence (whole entry): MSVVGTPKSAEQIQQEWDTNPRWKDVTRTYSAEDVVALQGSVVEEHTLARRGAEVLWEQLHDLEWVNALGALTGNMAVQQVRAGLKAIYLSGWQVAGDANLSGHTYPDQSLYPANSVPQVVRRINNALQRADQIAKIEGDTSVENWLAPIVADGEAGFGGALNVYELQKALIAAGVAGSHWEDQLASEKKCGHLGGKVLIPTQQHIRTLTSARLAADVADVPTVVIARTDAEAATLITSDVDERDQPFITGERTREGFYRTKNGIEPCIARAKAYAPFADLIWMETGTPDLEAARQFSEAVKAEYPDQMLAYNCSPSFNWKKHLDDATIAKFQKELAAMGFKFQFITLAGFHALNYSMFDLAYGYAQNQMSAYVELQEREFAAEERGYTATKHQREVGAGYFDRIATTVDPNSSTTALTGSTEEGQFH
Put plainly: Inhibition of Mycobacterium tuberculosis isocitrate lyase […]. Summed up: (§3)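 Isocitrate lyase activity was measured at 37 °C as glyoxylate-phenylhydrazone formation from isocitrate with phenylhydrazine, MgCl2 and 2-mercaptoethanol in potassium phosphate buffer. After 10 min the mixture was diluted and absorbance read at 324 nm. Test compounds were added from a 10 mM solution; the 3-nitropropionic acid reference came from a 100 mM solution. % inhibition = (control − test)/control × 100.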

Data set [7] has as its target Human immunodeficiency virus type 1 reverse transcriptase (Human immunodeficiency virus 1, UniProt Q72547). Put plainly: Inhibition of HIV1 reverse transcriptase. An outline of the steps:
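The radiometric reaction used wild-type RT in 50 mM Tris-HCl pH 7.8 with DTT, glutathione, EDTA, KCl, MgCl2, BSA, Triton X-100, poly(rC)·oligo(dG) template/primer and [3H]dGTP. It ran 15 min at 37 °C, was stopped with carrier DNA, pyrophosphate and TCA, and held on ice 30 min.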

Data set [8] has as its target T1, Isocitrate lyase (Mycobacterium tuberculosis). Put plainly: Inhibition of Mycobacterium tuberculosis isocitrate lyase at 100 mM. Summed up:
as §3

As for `NNC(=O)c1ccncc1` [ISONIAZID], the MIC in data set [1] turned out to be 0.36 µM (≈ 0.0494 µg/mL); in data set [2] it was 182 µM (≈ 25 µg/mL).
On to `CONC(=S)N/N=C1\C(=O)N(CN2CCN(c3ccc(Cl)cc3)CC2)c2ccc(F)cc21`, for which the EC50 in data set [3] amounted to 3.77 µM. In data set [4], this molecule displayed a CC50 at 120 h of 347 µM. Also, the MIC was 3.27 µM (≈ 1.56 µg/mL) in data set [5], 0.67 µM (≈ 0.32 µg/mL) in data set [1] and 42.1 µM (≈ 20.1 µg/mL) in data set [2]. The inhibition in data set [6] came to 28.4%. The IC50 in data set [7] stood at 16.7 µM.
With `CONC(=S)N/N=C1\C(=O)N(CN2CCN(c3ccc(Cl)cc3)CC2)c2ccc(Cl)cc21`, the EC50 in data set [3] stood at 2.43 µM. Besides, in data set [4], it took 229 µM to reach half-maximal cytotoxicity (CC50 at 120 h). Further, the MIC in data set [5] amounted to 6.34 µM (≈ 3.13 µg/mL); in data set [1], 6.82 µM (≈ 3.37 µg/mL); in data set [2] it was 27.3 µM (≈ 13.5 µg/mL). In data set [6], this molecule had an inhibition of 6.38%. This molecule displayed an IC50 in data set [7] of 0.25 µM.
As to `CONC(=S)N/N=C1\C(=O)N(CN2CCN(c3cc4c(cc3F)c(=O)c(C(=O)O)cn4C3CC3)CC2)c2ccc(C)cc21`, the EC50 in data set [3] was found to be 9.22 µM. In data set [4], this molecule had a CC50 at 120 h of 232 µM. In addition, the MIC in data set [5] is 0.66 µM (≈ 0.401 µg/mL). In data set [6], this molecule gave an inhibition of 63.4%.
For `CCn1cc(C(=O)O)c(=O)c2cc(F)c(N3CCN(CN4C(=O)/C(=N\NC(=S)NOC)c5cc(F)ccc54)CC3)cc21`, the EC50 in data set [3] worked out at 10.5 µM. The same molecule returned a CC50 at 120 h in data set [4] of 144 µM. Also, the MIC in data set [5] amounted to 0.67 µM (≈ 0.402 µg/mL); in data set [1], 4.25 µM (≈ 2.55 µg/mL); in data set [2], 17 µM (≈ 10.2 µg/mL).
Regarding `Cc1ccc2c(c1)/C(=N/NC(=S)NO)C(=O)N2CN1CCN(c2ccc(Cl)cc2)CC1`, in data set [3], the EC50 was found to be 6.1 µM. Moreover, the CC50 at 120 h in data set [4] was determined as 335 µM. Besides, inhibition of growth in data set [5] (MIC) required 6.82 µM (≈ 3.13 µg/mL). Besides, in data set [6], the inhibition was 11%. Also, the IC50 in data set [7] was 23.4 µM.
In the case of `CONC(=S)N/N=C1\C(=O)N(CN2CCOCC2)c2ccc(F)cc21`, the EC50 in data set [3] came out at 28.9 µM. Besides, the CC50 at 120 h in data set [4] was determined as 274 µM. Besides, the MIC worked out at 4.25 µM (≈ 1.56 µg/mL) in data set [5], 3.37 µM (≈ 1.24 µg/mL) in data set [1] and 13.5 µM (≈ 4.95 µg/mL) in data set [2]. In data set [6], this molecule showed an inhibition of 15.9%.
Take `CCN(CC)CN1C(=O)/C(=N\NC(=S)NOC)c2cc(C)ccc21`: the EC50 in data set [3] came to 53.3 µM. This molecule showed a CC50 at 120 h in data set [4] of 573 µM. The molecule also returned an MIC in data set [5] of 8.96 µM (≈ 3.13 µg/mL). This molecule displayed an inhibition in data set [6] of 18.9%.
`Cc1ccc2c(c1)/C(=N/NC(=S)NO)C(=O)N2CN1CCN(c2cc3c(cc2F)c(=O)c(C(=O)O)cn3C2CC2)CC1`: in data set [3], the EC50 was determined as 20.9 µM. The CC50 at 120 h in data set [4] was found to be 304 µM. Besides, the MIC came to 0.67 µM (≈ 0.398 µg/mL) in data set [5] and 12.1 µM (≈ 7.19 µg/mL) in data set [2].
Turning to `O=C(O)CC[N+](=O)[O-]`, the inhibition in data set [8] was found to be 66%.
As to `CCn1cc(C(=O)O)c(=O)c2cc(F)c(N3CCN(CN4C(=O)/C(=N\NC(=S)NO)c5cc(F)ccc54)C(C)C3)c(F)c21` (centres undefined), in data set [3], the EC50 came out at 9.93 µM. The molecule also returned a CC50 at 120 h in data set [4] of 187 µM. In addition, the MIC in data set [5] stood at 0.65 µM (≈ 0.401 µg/mL); in data set [1], 0.65 µM (≈ 0.401 µg/mL); in data set [2], 36.9 µM (≈ 22.8 µg/mL).
Turning to `CONC(=S)N/N=C1\C(=O)N(CN2CCN(c3ccc(Cl)cc3)CC2)c2ccc(C)cc21`, in data set [3], the EC50 was found to be 1.69 µM. The molecule further had a CC50 at 120 h in data set [4] of 300 µM. The figures for the MIC in data set [5], in data set [1] and in data set [2] were 3.3 µM (≈ 1.56 µg/mL), 0.65 µM (≈ 0.307 µg/mL) and 20.4 µM (≈ 9.64 µg/mL), respectively. This molecule also showed an inhibition in data set [6] of 9.49%. In addition, in data set [7], half-maximal inhibition (IC50) required 11.5 µM.
For `CCn1cc(C(=O)O)c(=O)c2cc(F)c(N3CCN(CN4C(=O)/C(=N\NC(=S)NO)c5cc(C)ccc54)C(C)C3)c(F)c21` (centres undefined), the EC50 in data set [3] is 11.7 µM. This molecule also displayed a CC50 at 120 h in data set [4] of 244 µM. In addition, the results for the MIC in data set [5], in data set [1] and in data set [2] were 0.65 µM (≈ 0.399 µg/mL), 0.64 µM (≈ 0.393 µg/mL) and 34.6 µM (≈ 21.2 µg/mL), respectively.
With `O=C1/C(=N\NC(=S)NO)c2cc(F)ccc2N1CN1CCN(c2ccc(Cl)cc2)CC1`, the EC50 in data set [3] was found to be 6.85 µM. Also, the CC50 at 120 h in data set [4] was determined as 194 µM. In data set [5], this molecule registered a minimum inhibitory concentration (MIC) of 3.37 µM (≈ 1.56 µg/mL). Moreover, the inhibition in data set [6] stood at 18.5%.
For the molecule `CONC(=S)N/N=C1\C(=O)N(CN2CCN(c3ccc(OC)cc3)CC2)c2ccc(C)cc21`, in data set [3], the EC50 is 9.82 µM. The same molecule gave a CC50 at 120 h in data set [4] of 324 µM. The MIC in data set [5] came to 6.68 µM (≈ 3.13 µg/mL); in data set [1] it was 0.16 µM (≈ 0.075 µg/mL); in data set [2], 9.74 µM (≈ 4.56 µg/mL). For the same molecule, the inhibition in data set [6] worked out at 23.3%.
As to `CONC(=S)N/N=C1\C(=O)N(CN2CCN(c3c(F)cc4c(=O)c(C(=O)O)cn(C5CC5)c4c3OC)CC2C)c2ccc(C)cc21` (centres undefined), in data set [3], the EC50 worked out at 1.86 µM. Further, the cytotoxic concentration (CC50) at 120 h in data set [4] amounted to 154 µM. The figures for the MIC in data set [5], in data set [1] and in data set [2] were 0.31 µM (≈ 0.202 µg/mL), 0.31 µM (≈ 0.202 µg/mL) and 17.8 µM (≈ 11.6 µg/mL), respectively.
Turning to `CO[C@H]1/C=C/O[C@@]2(C)Oc3c(C)c(O)c4c(O)c(c(/C=N/N5CCN(C)CC5)c(O)c4c3C2=O)NC(=O)/C(C)=C\C=C\[C@H](C)[C@H](O)[C@@H](C)[C@@H](O)[C@@H](C)[C@H](OC(C)=O)[C@@H]1C` [RIFAMPIN], the MIC in data set [1] is 0.12 µM (≈ 0.0988 µg/mL); in data set [2], 15.2 µM (≈ 12.5 µg/mL).
Turning to `CCn1cc(C(=O)O)c(=O)c2cc(F)c(N3CCN(CN4C(=O)/C(=N\NC(=S)NOC)c5cc(Cl)ccc54)CC3)cc21`, in data set [3], the EC50 was determined as 19.2 µM. This molecule also had a CC50 at 120 h in data set [4] of 193 µM. For the same molecule, the values for the MIC in data set [5], in data set [1] and in data set [2] were 0.65 µM (≈ 0.4 µg/mL), 0.63 µM (≈ 0.388 µg/mL) and 19.6 µM (≈ 12.1 µg/mL), respectively.
For `O=C(O)c1cn(C2CC2)c2cc(N3CCN(CN4C(=O)/C(=N\NC(=S)NO)c5cc(F)ccc54)CC3)c(F)cc2c1=O`, the EC50 in data set [3] turned out to be 16.5 µM. Further, the midpoint of cytotoxicity in data set [4], the CC50 at 120 h, lay at 222 µM. Further, the values for the MIC in data set [5], in data set [1] and in data set [2] were 0.33 µM (≈ 0.197 µg/mL), 3.27 µM (≈ 1.95 µg/mL) and 13.1 µM (≈ 7.82 µg/mL), respectively.

Broadly, the MIC is the least concentration at which growth counts as inhibited. The term EC50 denotes the concentration giving half of the maximal effect. One may read the CC50 as the concentration giving 50% cytotoxicity. A word on the inhibition: it is how much of the control response was suppressed. A low value points to little suppression. What is called IC50 is the concentration that gives 50% inhibition. A high value points to lower potency.
